High-throughput results: PubChem BioAssay, several laboratories
Calb FLC = affects C. albicans growth with fluconazole. C. albicans CaCi-2 (fluconazole-resistant clinical isolate) + fluconazole, Alamar Blue growth, 48 h. growth inhibition, % (concentration not given with the values). 0.57% of 300,000 active;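 active = growth inhibition above about 58% in most replicates, limit read from the data, passing the limit was not always enough; inconclusive = exactly half the replicates above a set limit; inactive = most replicates below a set limit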;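 also: all wells also contain fluconazole at 8 µg/ml as a sub-toxic cotreatment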
NLRP3 yeast inh = NALP3 inhibition in yeast; Yeast reconstituted NLRP3/ASC/caspase-1, beta-gal luminescence, 24 h; inhibition, % at 10 µM; 0.39% of 330,000 active;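 active = inhibition of 50% or more; inactive = inhibition below 50%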
ATG4B inh = inhibitors of human ATG4B cysteine protease | Q9Y4P1 | ATG4B cleavage of LC3-PLA2, NBD-HPC fluorescence, 1 h | inhibition, % at 8.33 µM | 0.51% of 340,000 active | AID 504462; in the data active = inhibition above about 40%
UCH37 DUB inh = human UCH37 deubiquitinating enzyme inhibition; Q9Y5K5; purified proteasome/UCH37, Ub-AMC cleavage fluorescence; inhibition, % (test concentration not listed); 0.33% of 330,000 active; AID 588478;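 active = mean inhibition over replicate wells above about 20%, limit read from the data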
Target sequence (Q9Y5K5 whole entry, looked up): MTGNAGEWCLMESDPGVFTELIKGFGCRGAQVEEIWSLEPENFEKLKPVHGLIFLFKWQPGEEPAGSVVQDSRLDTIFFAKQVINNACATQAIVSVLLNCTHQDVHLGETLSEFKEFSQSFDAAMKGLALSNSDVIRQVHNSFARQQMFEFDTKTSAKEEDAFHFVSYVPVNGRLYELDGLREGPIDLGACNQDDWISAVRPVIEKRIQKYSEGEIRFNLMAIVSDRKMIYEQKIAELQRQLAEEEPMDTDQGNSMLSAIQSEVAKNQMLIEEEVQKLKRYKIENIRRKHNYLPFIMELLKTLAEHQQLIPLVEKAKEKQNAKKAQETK
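Test system – human UCH37 enzyme supplied as purified proteasome complex · Incubation – 30 min preincubation with enzyme, 25 min cleavage at room temperature · Detection – AMC fluorescence from Ub-AMC cleavage, excitation 355 nm, emission 460 nm · Benchmarks – no-proteasome wells (full inhibition) and compound-free wells (no inhibition)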
ALR H2O2 inh = inhibitors of human sulfhydryl oxidase ALR. P55789. purified ALR, DTT oxidation, H2O2 HRP-luminol luminescence. inhibition, % (concentration not given with the values). 3.8% of 290,000 active;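 active = mean replicate inhibition above about 79%, with every replicate also reaching it, limit read from the data; inconclusive = only one of the two criteria met; inactive = mean below limit and not every replicate reaching it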
Target sequence (P55789 whole entry, looked up): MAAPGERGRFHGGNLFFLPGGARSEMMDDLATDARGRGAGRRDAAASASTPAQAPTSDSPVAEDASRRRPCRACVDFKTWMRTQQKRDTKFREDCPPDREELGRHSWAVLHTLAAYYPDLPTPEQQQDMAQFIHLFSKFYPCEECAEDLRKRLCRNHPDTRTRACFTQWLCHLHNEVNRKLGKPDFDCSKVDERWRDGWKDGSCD
NALP1 inh = blocks the NALP1 inflammasome reconstituted in yeast. S. cerevisiae NALP1/ASC/caspase-1 growth, X-gal OD620, 72 h. 0.61% of 280,000 active. inhibition, % at 10 µM; in the data active = inhibition mostly above about 24%, no sharp cut-off; inactive = mostly below about 32%
Numbers stand for hits; i = inactive; ? = inconclusive; nt = not tested or not shown. The list is not random: actives were taken first. Their share in the collection is about 4.8%.

SMILES | Calb FLC | NLRP3 yeast inh | ATG4B inh | UCH37 DUB inh | ALR H2O2 inh | NALP1 inh
O=C(Nc1cccc(O)c1)c1cccc(S(=O)(=O)N2CCCC2)c1 | i | i | i | i | i | i
COc1cc(/C=C/CN2CCN(Cc3ccc(C)o3)C(CCO)C2)ccc1O (stereo not given) | i | i | i | i | 97.6 | i
CN1C(=O)C(=O)/C(=C(/O)c2ccc(Br)cc2)C1c1ccc(Cl)cc1 (stereo not given) | i | i | i | i | i | i
CSCC[C@@H](C(=O)Nc1ccc2c(c1)OCCO2)N1Cc2ccccc2C1=O | i | i | i | i | i | i
CC(=NOCC(=O)NC12CC3CC(CC(C3)C1)C2)c1cc2ccccc2o1 | nt | nt | nt | i | nt | nt
CC(C)n1cnc2cc(NCc3ccco3)ccc21 | i | i | i | i | 84 | i
COc1cccc(-c2nc(CS(=O)(=O)CC(=O)Nc3ccccc3C)c(C)o2)c1 | i | i | i | i | i | i
CCCC(=O)Nc1ccc(C(=O)NNC(=S)NC(=O)c2ccc(Br)o2)cc1 | i | i | i | i | i | i
Cc1ccc(NC(=O)CN2C(=O)S/C(=C\c3cccn3-c3cccc(C(=O)O)c3)C2=O)cc1C | i | i | i | i | i | i
COc1ccc(N2CCN(C(CNC(=O)COc3ccccc3)c3ccco3)CC2)cc1 (stereo not given) | i | i | i | i | 89 | nt
O=C(CSc1nc2c(sc3ccccc32)c(=O)n1CCCN1CCCC1)NCc1ccccc1 | i | i | i | i | i | i
COc1ccc(C(=O)NCC(=O)NN=Cc2c(C)[nH]c3ccccc23)cc1 | nt | nt | nt | i | nt | nt
Cc1cccc(N=Nc2c(N)n[nH]c2N)c1 | i | i | i | i | 93 | i
COCCn1c(-c2ccc(-c3ccc([N+](=O)[O-])cc3Br)o2)nc2c1c(=O)[nH]c(=O)n2CC(C)C | i | i | i | i | i | 22
CC(=O)NS(=O)(=O)c1ccc(NC(=O)/C=C/c2cn(-c3ccccc3)nc2-c2ccccc2)cc1 | i | i | i | i | 98.1 | i
Fc1ccc(CSc2ccc(-c3ccco3)nn2)cc1 | i | i | i | i | 97.8 | i
CCOC(=O)N1CCN(c2c(F)cc3[nH]c(=S)[nH]c3c2Br)CC1 | i | i | i | i | i | i
C=CCc1cccc(C=NNC(=O)C(=O)Nc2ccc(C)cc2)c1O | nt | nt | nt | i | nt | nt
Cn1cc(C(c2ccccn2)c2cn(C)c3ccccc23)c2ccccc21 | 94 | i | i | i | i | i
C=C(C)CN1C(=O)c2ccccc2C1=O | i | i | i | i | i | i
CC(=O)NS(=O)(=O)c1ccc(N=c2ssc3c2-c2cc(C)c(C)cc2NC3(C)C)cc1 | i | i | i | i | 99 | i
Cc1cc(C(=O)Nc2nc3c(s2)CCCC3)no1 | i | i | i | i | 96.5 | i
Cc1ccc(S(=O)(=O)Nc2ccc(O)c3ncccc23)cc1 | 99 | i | i | i | 88 | i
O=C1OC(c2ccc(Cl)cc2)/C(=C(/O)c2ccccc2)C1=O (stereo not given) | i | i | i | i | 97 | i
Nc1cccc(-c2cnc3ccccc3n2)c1 | i | i | i | i | 99.3 | i
SMILES | Calb FLC | NLRP3 yeast inh | ATG4B inh | UCH37 DUB inh | ALR H2O2 inh | NALP1 inh
COc1ccccc1-c1nnc(SCC(=O)Nc2ccc3[nH]c(=O)[nH]c3c2)n1N | nt | i | i | nt | 98.5 | nt
COc1cc(C=NN2CCN(Cc3ccccc3)CC2)cc(OC)c1OC(C)=O | nt | nt | nt | i | nt | nt
CC(=O)c1ccc(NN=C(C(N)=O)C2=NC(C)(C)Cc3ccccc32)cc1 | nt | nt | nt | i | nt | nt
COc1cc([N+](=O)[O-])cc(C=NNC(=O)CSc2nnc(-c3ccccc3)n2C)c1O | nt | nt | nt | i | nt | nt
Nc1nc(-c2ccccc2)c(-c2ccccc2)s1 | i | i | i | i | ? | i
Cc1c(NC(=S)N/N=C/c2ccc(O)cc2)c(=O)n(-c2ccccc2)n1C | i | i | i | nt | 99 | i
COCCNC(=O)c1onc(CSc2ccc(C(C)C)cc2)c1C(=O)O | i | i | i | i | 89 | i
CC(C)Cn1cnc2sc3c(c2c1=N)CCCC3 | i | i | i | i | i | 40.2
Cc1ccc(CN2CCC(c3cc(-c4ccc(Cl)cc4)n[nH]3)CC2)cc1 | i | i | i | i | i | 35
Oc1ccc(-c2nc3ccccc3s2)cc1 | i | i | i | i | 90 | i
CC(CC(=O)O)CC(=O)Nc1cc(C(F)(F)F)cc(C(F)(F)F)c1 (stereo not given) | i | i | i | i | i | i
Cc1ccc(C(=O)NN=CC2=Cc3ccccc3OC2C)cc1 (stereo not given) | nt | nt | nt | i | nt | nt
COc1cc(OC)cc(C(=O)NNC(=S)NC(=O)c2cccnc2)c1 | i | i | i | i | 97.9 | i
COc1ccc(Br)c(C=NNC(=O)COc2ccc(-c3ccccc3)cc2)c1 | nt | nt | nt | i | nt | nt
CCOc1cc(/C=N/Nc2nc(-c3cccs3)c(NC(C)=O)s2)ccc1O | i | i | i | nt | 95 | nt
Cc1ccc(N/N=C2/CCCNC2=O)cc1 | i | i | i | nt | 90.0 | i
Cc1c(C(=O)O)nnn1-c1ccccc1 | i | i | i | i | i | i
O=C(NN=Cc1ccco1)c1ccccc1OCc1ccc(Br)cc1 | nt | nt | nt | i | nt | nt
CC(=O)Nc1ccc(S(=O)(=O)NNc2cccc(C)c2)cc1 | i | i | i | i | 99 | i
CCCn1c(Nc2nc3ccccc3n2C)nc2ccccc21 | 102 | i | i | i | i | 30
COc1cccc(N2CCC(N3CCN(C)C(CCO)C3)CC2)c1 (stereo not given) | i | i | i | i | 94 | i
Cc1ccc(C(=O)ON=C(N)c2nonc2N)cc1 | nt | nt | nt | i | nt | nt
O=C(NN=Cc1ccc([N+](=O)[O-])cc1)c1cc(-c2ccc3c(c2)OCO3)n[nH]1 | nt | nt | nt | i | nt | nt
O=[N+]([O-])c1ccc(NN=Cc2sc(N3CCOCC3)nc2-c2ccccc2)c(S(=O)(=O)Nc2ccc(Cl)cc2)c1 | nt | nt | nt | i | nt | nt
O=[N+]([O-])c1cccc(-c2cnc3ccccc3n2)c1 | i | i | i | i | i | i
SMILES | Calb FLC | NLRP3 yeast inh | ATG4B inh | UCH37 DUB inh | ALR H2O2 inh | NALP1 inh
COc1cc(/C=C2/CCC/C(=C\c3cc(O)c(OC)c(Cl)c3)C2=O)cc(Cl)c1O | i | i | i | i | i | 23.9
CC(=O)c1ccc(S(=O)(=O)Nc2cccc(S(=O)(=O)NC3=NCCC3)c2)cc1 | i | i | i | i | 99.6 | i
O=C1/C(=C/c2ccc(O)c([N+](=O)[O-])c2)SC(=S)N1Cc1ccccc1 | i | i | i | nt | i | i
Cc1c(NC(=O)C(C)Sc2n[nH]c(N)n2)c(=O)n(-c2ccccc2)n1C (stereo not given) | i | i | i | i | nt | 38
CCC(=NNc1ccc(Cl)cc1)c1cnnc(SC)n1 | nt | nt | nt | i | nt | nt
CC(=NNC(=O)c1ccc2c(c1)OCO2)c1ccc(NC(=O)C(F)(F)F)cc1 | nt | nt | nt | i | nt | nt
CC(C)(C)OC(=O)NCCCCCc1nnc(SCc2ccccc2F)o1 | i | i | i | i | i | i
O=C(O)c1ccccc1C=NNc1ccc(S(=O)(=O)N2CCOCC2)cc1[N+](=O)[O-] | nt | nt | nt | i | nt | nt
